Assay results as given in ChEMBL document CHEMBL1136830, “Design and synthesis of dimeric HIV-1 integrase inhibitory peptides” (Bioorg Med Chem Lett, 2003).
Starred links: 1 amine or outer side, 2 acyl side, 3 side chain; linkers in the order of their positions; H or OH if unused. Positions of bridges follow the written chain, without caps; N, C: chain ends. Non-standard residues stand in square brackets, D forms with d. Residues, ends and D or L forms follow the SMILES beside them. Chains are numbered I, II in the order given. X1 = O=C([C@@H](CC[*:3])N[*:1])[*:2]; CH2 = C([*:1])[*:2]

How the values were obtained:
[1] = molecular target: T1, Human immunodeficiency virus type 1 integrase (Human immunodeficiency virus 1, UniProt Q7ZJM1); test: In vitro inhibitory activity against HIV-1 integrase enzyme 3'-end processing
Method in brief: (§1)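 HIV-1 integrase (500 nM) pre-incubated with peptides for 20 min at room temperature in 50 mM MOPS pH 7.2, 7.5 mM NaCl, 7.5 mM MnCl2, 5% glycerol. The 3'-processing and strand-transfer reactions were then run by an earlier published method with these changes. IC50 values were reported for each step.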

[2] = molecular target: T1, Human immunodeficiency virus type 1 integrase; test: In vitro inhibitory activity against HIV-1 integrase enzyme strand transfer process; method in brief: as §1

T1 sequence (Q7ZJM1 whole entry): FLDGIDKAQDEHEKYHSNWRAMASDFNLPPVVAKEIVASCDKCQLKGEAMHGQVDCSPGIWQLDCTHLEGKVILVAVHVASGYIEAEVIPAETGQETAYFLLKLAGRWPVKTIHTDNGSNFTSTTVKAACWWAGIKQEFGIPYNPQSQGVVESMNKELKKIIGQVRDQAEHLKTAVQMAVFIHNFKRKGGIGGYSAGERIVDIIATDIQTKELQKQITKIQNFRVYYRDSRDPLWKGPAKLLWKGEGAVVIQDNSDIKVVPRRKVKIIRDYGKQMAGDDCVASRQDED

Molecule | IC50 [1] [µM] | IC50 [2] [µM]
NCCCC[C@H](NC(=O)[C@H](CSC[C@H](NC(=O)[C@@H](N)Cc1c[nH]cn1)C(=O)N[C@@H](CCCCN)C(=O)N[C@@H](Cc1ccccc1)C(=O)N[C@@H](Cc1c[nH]c2ccccc12)C(=O)N[C@@H](Cc1c[nH]c2ccccc12)C(N)=O)NC(=O)[C@@H](N)Cc1c[nH]cn1)C(=O)N[C@@H](Cc1ccccc1)C(=O)N[C@@H](Cc1c[nH]c2ccccc12)C(=O)N[C@@H](Cc1c[nH]c2ccccc12)C(N)=O | 67 | 19
NCCCC[C@H](NC(=O)[C@H](CSCC[C@@H](NC(=O)[C@@H](N)Cc1c[nH]cn1)C(=O)N[C@@H](CCCCN)C(=O)N[C@@H](Cc1ccccc1)C(=O)N[C@@H](Cc1c[nH]c2ccccc12)C(=O)N[C@@H](Cc1c[nH]c2ccccc12)C(N)=O)NC(=O)[C@@H](N)Cc1c[nH]cn1)C(=O)N[C@@H](Cc1ccccc1)C(=O)N[C@@H](Cc1c[nH]c2ccccc12)C(=O)N[C@@H](Cc1c[nH]c2ccccc12)C(N)=O (I: H-H[X1]KFWW-NH2 / II: H-HCKFWW-NH2; thioether I:2-II:2) | 77 | 87
NCCCC[C@H](NC(=O)[C@H](CSSC[C@H](NC(=O)[C@@H](N)Cc1c[nH]cn1)C(=O)N[C@@H](CCCCN)C(=O)N[C@@H](Cc1ccccc1)C(=O)N[C@@H](Cc1c[nH]c2ccccc12)C(=O)N[C@@H](Cc1c[nH]c2ccccc12)C(N)=O)NC(=O)[C@@H](N)Cc1c[nH]cn1)C(=O)N[C@@H](Cc1ccccc1)C(=O)N[C@@H](Cc1c[nH]c2ccccc12)C(=O)N[C@@H](Cc1c[nH]c2ccccc12)C(N)=O (I: H-HCKFWW-NH2 / II: H-HCKFWW-NH2; disulfide I:2-II:2) | 81 | 58
NCCCC[C@H](NC(=O)[C@@H](CCSCC[C@@H](NC(=O)[C@@H](N)Cc1c[nH]cn1)C(=O)N[C@@H](CCCCN)C(=O)N[C@@H](Cc1ccccc1)C(=O)N[C@@H](Cc1c[nH]c2ccccc12)C(=O)N[C@@H](Cc1c[nH]c2ccccc12)C(N)=O)NC(=O)[C@@H](N)Cc1c[nH]cn1)C(=O)N[C@@H](Cc1ccccc1)C(=O)N[C@@H](Cc1c[nH]c2ccccc12)C(=O)N[C@@H](Cc1c[nH]c2ccccc12)C(N)=O | 59 | 63
H-HCKFWW-NH2 | 102 | 90
NCCCC[C@H](NC(=O)[C@H](CSCSC[C@H](NC(=O)[C@@H](N)Cc1c[nH]cn1)C(=O)N[C@@H](CCCCN)C(=O)N[C@@H](Cc1ccccc1)C(=O)N[C@@H](Cc1c[nH]c2ccccc12)C(=O)N[C@@H](Cc1c[nH]c2ccccc12)C(N)=O)NC(=O)[C@@H](N)Cc1c[nH]cn1)C(=O)N[C@@H](Cc1ccccc1)C(=O)N[C@@H](Cc1c[nH]c2ccccc12)C(=O)N[C@@H](Cc1c[nH]c2ccccc12)C(N)=O (I: H-HCKFWW-NH2 / II: H-HCKFWW-NH2; linker I:2-II:2 via CH2) | 5.3 | 6.5
